What was measured:
Cytochrome P450 3A4 = Cytochrome P450 3A4 (Homo sapiens, UniProt P08684); assay: Inhibition of CYP3A4; assay type: ADME
[1] = Plasma concentration in vagotomized dog at 1 mg/kg, iv after 30 mins; assay type: ADME, organism-based, Canis lupus familiaris; parameters: dose 1 mg/kg, route intravenous
In short: (§1)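 Anesthetized, vagotomized dogs; intravenous infusion in sequential rising doses of 1, 3 and 10 mg/kg (cumulative); plasma exposure sampled at indicated time points, n = 3.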

[2] = target: T1, Voltage-dependent N-type calcium channel subunit alpha-1B (Homo sapiens, UniProt Q00975); assay: Inhibition of human Cav2.2 expressed CBK cells assessed as inhibition of channel current at 10 uM at holding membrane potential -90 mV by conventional patch clamp electrophysiology assay
In short: (§2)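 Cav2.2 current block was measured at a depolarized (−40 mV) or hyperpolarized (−90 mV) potential. At −40 mV, n = 2, 3, 4 and 1 at 0.3, 1, 3 and 10 μM. At −90 mV, n = 4 and 6 at 3 and 10 μM. Values are mean ± SEM.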
Target sequence in this assay (Q00975 whole entry, looked up): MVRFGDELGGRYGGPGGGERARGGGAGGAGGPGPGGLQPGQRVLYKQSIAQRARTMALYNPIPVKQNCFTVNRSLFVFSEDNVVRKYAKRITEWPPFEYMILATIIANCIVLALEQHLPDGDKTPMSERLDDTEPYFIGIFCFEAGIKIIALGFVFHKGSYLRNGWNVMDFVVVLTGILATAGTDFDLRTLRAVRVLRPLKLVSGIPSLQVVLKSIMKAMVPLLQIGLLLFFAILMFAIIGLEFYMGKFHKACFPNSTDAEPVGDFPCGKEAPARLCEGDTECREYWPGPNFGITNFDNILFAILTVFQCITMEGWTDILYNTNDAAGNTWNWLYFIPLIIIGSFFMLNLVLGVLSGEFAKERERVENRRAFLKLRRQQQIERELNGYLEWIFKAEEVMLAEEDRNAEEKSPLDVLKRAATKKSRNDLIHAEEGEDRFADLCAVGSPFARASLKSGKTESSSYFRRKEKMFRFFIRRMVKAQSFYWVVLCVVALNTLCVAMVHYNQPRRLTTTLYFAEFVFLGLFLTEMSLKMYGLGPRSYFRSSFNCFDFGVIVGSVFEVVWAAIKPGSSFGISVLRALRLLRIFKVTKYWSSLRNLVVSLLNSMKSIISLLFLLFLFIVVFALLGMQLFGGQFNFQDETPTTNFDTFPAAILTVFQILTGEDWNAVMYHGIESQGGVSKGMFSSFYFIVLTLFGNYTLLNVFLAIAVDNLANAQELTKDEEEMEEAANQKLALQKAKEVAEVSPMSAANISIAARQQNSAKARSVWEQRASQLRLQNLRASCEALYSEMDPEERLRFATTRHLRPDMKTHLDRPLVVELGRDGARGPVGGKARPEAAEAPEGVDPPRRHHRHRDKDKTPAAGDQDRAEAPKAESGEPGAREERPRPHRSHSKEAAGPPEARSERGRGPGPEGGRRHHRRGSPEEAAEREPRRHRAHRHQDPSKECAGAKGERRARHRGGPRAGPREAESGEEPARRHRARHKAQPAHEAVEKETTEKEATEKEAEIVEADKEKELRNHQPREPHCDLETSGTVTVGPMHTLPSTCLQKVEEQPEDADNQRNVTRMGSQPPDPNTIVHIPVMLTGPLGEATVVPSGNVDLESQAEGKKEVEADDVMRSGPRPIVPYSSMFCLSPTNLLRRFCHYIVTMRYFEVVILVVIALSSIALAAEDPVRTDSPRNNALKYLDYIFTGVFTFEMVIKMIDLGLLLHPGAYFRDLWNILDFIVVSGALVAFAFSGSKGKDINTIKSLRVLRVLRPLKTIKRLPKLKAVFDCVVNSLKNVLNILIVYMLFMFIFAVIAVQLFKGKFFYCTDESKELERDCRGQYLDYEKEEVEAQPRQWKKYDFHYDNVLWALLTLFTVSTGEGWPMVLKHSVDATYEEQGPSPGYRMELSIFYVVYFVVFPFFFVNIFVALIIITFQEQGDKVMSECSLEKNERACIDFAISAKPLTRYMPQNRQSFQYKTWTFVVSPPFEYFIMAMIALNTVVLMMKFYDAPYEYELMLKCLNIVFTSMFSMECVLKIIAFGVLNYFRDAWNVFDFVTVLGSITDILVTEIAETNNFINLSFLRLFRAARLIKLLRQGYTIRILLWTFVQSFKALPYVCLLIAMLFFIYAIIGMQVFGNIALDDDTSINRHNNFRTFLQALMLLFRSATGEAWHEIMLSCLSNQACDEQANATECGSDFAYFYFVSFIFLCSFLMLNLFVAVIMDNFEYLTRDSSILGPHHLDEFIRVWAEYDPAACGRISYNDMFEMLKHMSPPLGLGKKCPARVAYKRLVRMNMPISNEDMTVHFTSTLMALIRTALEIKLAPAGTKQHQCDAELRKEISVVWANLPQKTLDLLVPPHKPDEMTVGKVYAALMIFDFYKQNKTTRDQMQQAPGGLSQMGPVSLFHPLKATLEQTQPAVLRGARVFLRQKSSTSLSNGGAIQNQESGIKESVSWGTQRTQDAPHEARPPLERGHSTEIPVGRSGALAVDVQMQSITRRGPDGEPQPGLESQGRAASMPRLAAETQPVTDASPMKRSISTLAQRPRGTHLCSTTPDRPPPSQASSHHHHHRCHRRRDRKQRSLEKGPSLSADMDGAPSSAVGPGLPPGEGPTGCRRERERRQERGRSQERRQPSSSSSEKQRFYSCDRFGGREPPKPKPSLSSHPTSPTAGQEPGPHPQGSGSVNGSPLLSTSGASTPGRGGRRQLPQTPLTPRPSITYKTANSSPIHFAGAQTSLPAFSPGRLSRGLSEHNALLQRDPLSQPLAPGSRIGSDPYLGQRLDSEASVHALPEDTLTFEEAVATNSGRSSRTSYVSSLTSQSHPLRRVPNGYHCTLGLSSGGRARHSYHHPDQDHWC

Mus musculus [3] = assay: Antinociceptive activity in Cav2.2 expressing wild type mouse assessed as reversal of complete Freund's adjuvant-induced pain at 30 mg/kg, po after 2 hrs; assay type: functional
[4] = Tmax in rat at 3 mg/kg; assay type: ADME, organism-based; parameters: dose 3 mg/kg; settings: in vivo
In short: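 Rat pharmacokinetics: 3 mg/kg po arm alongside 1 mg/kg iv; tmax from oral arm, half-life from iv dosing.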

[5] = Plasma concentration in rat complete Freund's adjuvant-induced pain model at 10 mg/kg, po after 3 hrs; assay type: ADME, organism-based; parameters: dose 10 mg/kg, route oral
In short: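 Separate CFA-treated rats given single oral 10 mg/kg dose; plasma exposure measured 3 h after dosing.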

[6] = Plasma concentration in vagotomized dog at 3 mg/kg, iv after 60 mins; assay type: ADME, organism-based, Canis lupus familiaris; parameters: dose 3 mg/kg, route intravenous; in short: as §1
Canis familiaris [7] = assay: Cardiotoxicity in vagotomized dog assessed as heart rate at 1 to 10 mg/kg, iv up to 90 mins; assay type: toxicity, organism-based, Canis lupus familiaris; parameters: dose 1-10 mg/kg, route intravenous; settings: in vivo, 1.5 h
In short: (§3)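 Anesthetized, vagotomized dogs received an intravenous infusion in sequential rising cumulative doses of 1, 3 and 10 mg/kg. MAP, HR, QRS, PR and QTc were monitored, with plasma exposure sampled at the indicated time points (n = 3).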

PXR = target: T2, PXR (Homo sapiens, UniProt O75469); assay: Activation of PXR at 10 uM relative to control; settings: read-out: max activation
T2 sequence (O75469 whole entry): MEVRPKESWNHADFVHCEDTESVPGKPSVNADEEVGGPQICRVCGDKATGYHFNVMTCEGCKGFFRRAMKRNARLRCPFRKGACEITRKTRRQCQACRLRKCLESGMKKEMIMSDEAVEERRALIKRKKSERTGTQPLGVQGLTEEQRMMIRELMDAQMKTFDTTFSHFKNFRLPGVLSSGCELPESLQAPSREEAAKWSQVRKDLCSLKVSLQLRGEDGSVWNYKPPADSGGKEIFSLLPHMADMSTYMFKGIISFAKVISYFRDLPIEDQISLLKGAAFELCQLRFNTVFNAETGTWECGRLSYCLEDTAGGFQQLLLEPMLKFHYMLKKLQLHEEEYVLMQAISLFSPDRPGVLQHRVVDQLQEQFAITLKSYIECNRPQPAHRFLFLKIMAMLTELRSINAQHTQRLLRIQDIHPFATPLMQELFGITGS

[8] = Drug metabolism in Sprague-Dawley rat assessed as parent compound level in blood at 10 mg/kg, po after 8 hrs; assay type: ADME, organism-based; parameters: dose 10 mg/kg, route oral; settings: read-out: Drug metabolism
In short: (§4)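 Male Sprague-Dawley rats were given a 10 mg/kg oral dose. Parent and metabolite concentrations were measured in whole blood and brain over time, including 8 h postdose.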

Canis familiaris [9] = assay: Cardiotoxicity in vagotomized dog assessed as QRS interval at 1 to 10 mg/kg, iv up to 90 mins; assay type: toxicity, organism-based, Canis lupus familiaris; parameters: dose 1-10 mg/kg, route intravenous; settings: in vivo, 1.5 h; in short: as §3
[10] = target: T1, Voltage-dependent N-type calcium channel subunit alpha-1B; assay: Inhibition of Cav2.2 expressed HEK293 cells assessed as inhibition of calcium flux by FLIPR assay in presence of 30 mM of potassium; assay type: cell-based
In short: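 Calcium influx was read with a calcium-sensitive dye on FLIPR Tetra in CBK cells expressing α1B-1, α2-δ and β3a with Kir2.3. Cells were preincubated with compound in 30 mM K+, then channels were opened by 1:1 addition of 140 mM K+ solution. Compounds were screened at 1 μM, then titrated over 10 points (0.001–30 μM) in quadruplicate, mean ± SD. Values are averages of n ≥ 3.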
Target sequence in this assay (Q00975 whole entry): as the sequence (Q00975 whole entry, looked up) above

Rattus norvegicus [11] = assay: Analgesic activity in rat SNL neuropathic pain model assessed as reversal of mechanical allodynia at 30 mg/kg, po after 1 hr; assay type: functional
Liver microsomes = assay: Drug metabolism in human liver microsomes assessed as assessed as 3-trifluoromethylbenzenesulfonamide level level; assay type: ADME, Microsome
[12] = Metabolic stability in rat liver microsomes assessed as compound remaining at 1 uM after 1 hr; assay type: ADME, Microsome; settings: read-out: Stability
In short: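 Compound at 1 μM was incubated with human or rat liver microsomes (1 mg/mL) for 1 h, and the percentage of parent remaining was determined.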

Brain = assay: Drug metabolism in Sprague-Dawley rat assessed as 3-trifluoromethylbenzenesulfonamide level in brain at 10 mg/kg, po after 8 hrs; assay type: ADME, organism-based; parameters: dose 10 mg/kg, route oral; settings: in vivo; in short: as §4
[13] = Oral bioavailability in rat at 3 mg/kg; assay type: ADME, organism-based; settings: in vivo
In short: (§5)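 Rat pharmacokinetics from iv and po arms: 0.6 mg/kg iv with 1.8 mg/kg po, or 1 mg/kg iv with 3 mg/kg po. AUC was normalized to po dose (μM·h·kg/mg). Clearance (mL/min/kg) and half-life come from the iv arm, and F% is oral bioavailability.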

Mus musculus [14] = assay: Antinociceptive activity in Cav2.2 deficient mouse assessed as reversal of complete Freund's adjuvant-induced pain at 30 mg/kg, po after 2 hrs; assay type: functional
[15] = Plasma concentration in rat complete Freund's adjuvant-induced pain model at 30 mg/kg, po after 3 hrs; assay type: ADME, organism-based; parameters: dose 30 mg/kg, route oral
In short: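 Satellite rats in CFA inflammatory pain study, 30 mg/kg po; plasma exposure (μM) at 3 h, n = 2, standard deviation.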

Cav1.2 = Cav1.2 (Homo sapiens, UniProt Q13936); assay: Inhibition of Cav1.2 assessed as inhibition of calcium flux at 3 uM by cell based FLIPR assay
In short: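 Cav1.2 counterscreen using a related calcium-influx FLIPR assay, run as % inhibition at single concentrations or as a titration.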

[16] = target: T1, Voltage-dependent N-type calcium channel subunit alpha-1B; assay: Inhibition of human Cav2.2 expressed CBK cells assessed as inhibition of channel current at <1 uM at holding membrane potential -40 mV by conventional patch clamp electrophysiology assay; in short: as §2
Target sequence in this assay (Q00975 whole entry, looked up): as the sequence (Q00975 whole entry, looked up) above

[17] = Fraction unbound in human plasma; assay type: ADME, cell-free
Rattus norvegicus [18] = assay: Analgesic activity in po dosed rat SNL neuropathic pain model assessed as reversal of mechanical allodynia after 1 to 24 hrs; assay type: functional, organism-based
hERG = hERG (Homo sapiens, UniProt Q12809); assay: Displacement of [35S]-MK-0499 from human ERG at 1 uM; settings: probe [35S]-MK-0499
Chain of hERG (Q12809 whole entry): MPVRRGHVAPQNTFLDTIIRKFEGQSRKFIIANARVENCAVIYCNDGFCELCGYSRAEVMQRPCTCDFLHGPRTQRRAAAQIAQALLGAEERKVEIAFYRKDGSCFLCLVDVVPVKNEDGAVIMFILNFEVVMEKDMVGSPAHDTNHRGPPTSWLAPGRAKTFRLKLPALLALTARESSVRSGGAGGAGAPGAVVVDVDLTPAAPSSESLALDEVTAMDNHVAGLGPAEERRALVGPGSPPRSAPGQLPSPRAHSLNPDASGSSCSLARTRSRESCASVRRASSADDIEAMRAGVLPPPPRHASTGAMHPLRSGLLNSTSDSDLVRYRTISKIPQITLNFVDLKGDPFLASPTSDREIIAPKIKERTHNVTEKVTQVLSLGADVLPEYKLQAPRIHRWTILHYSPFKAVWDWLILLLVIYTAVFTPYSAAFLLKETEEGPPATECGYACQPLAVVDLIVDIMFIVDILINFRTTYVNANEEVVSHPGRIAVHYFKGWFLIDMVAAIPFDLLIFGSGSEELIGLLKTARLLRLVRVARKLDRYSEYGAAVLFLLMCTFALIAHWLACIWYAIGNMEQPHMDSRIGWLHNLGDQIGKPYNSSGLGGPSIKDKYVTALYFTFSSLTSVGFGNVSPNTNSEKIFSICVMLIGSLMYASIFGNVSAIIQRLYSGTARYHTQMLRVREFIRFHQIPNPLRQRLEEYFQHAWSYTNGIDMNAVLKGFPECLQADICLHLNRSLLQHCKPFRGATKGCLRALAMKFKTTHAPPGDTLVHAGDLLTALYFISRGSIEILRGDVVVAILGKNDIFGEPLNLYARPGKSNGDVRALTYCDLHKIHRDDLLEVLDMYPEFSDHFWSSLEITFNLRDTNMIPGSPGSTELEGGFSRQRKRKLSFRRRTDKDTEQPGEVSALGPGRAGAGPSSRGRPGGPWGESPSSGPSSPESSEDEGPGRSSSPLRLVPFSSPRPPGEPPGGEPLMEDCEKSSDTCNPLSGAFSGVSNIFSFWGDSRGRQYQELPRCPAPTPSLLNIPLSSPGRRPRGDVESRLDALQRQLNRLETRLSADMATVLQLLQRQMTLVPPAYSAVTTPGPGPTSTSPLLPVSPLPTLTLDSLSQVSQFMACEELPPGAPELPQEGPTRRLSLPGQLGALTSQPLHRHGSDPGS
In short: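 hERG binding was measured as displacement of 35S-labeled MK-0499 at single test concentrations.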

[19] = Plasma clearance in rat at 3 mg/kg, po and 1 mg/kg, iv; assay type: ADME, organism-based; in short: as §5

Chain of Cytochrome P450 3A4 (P08684 whole entry): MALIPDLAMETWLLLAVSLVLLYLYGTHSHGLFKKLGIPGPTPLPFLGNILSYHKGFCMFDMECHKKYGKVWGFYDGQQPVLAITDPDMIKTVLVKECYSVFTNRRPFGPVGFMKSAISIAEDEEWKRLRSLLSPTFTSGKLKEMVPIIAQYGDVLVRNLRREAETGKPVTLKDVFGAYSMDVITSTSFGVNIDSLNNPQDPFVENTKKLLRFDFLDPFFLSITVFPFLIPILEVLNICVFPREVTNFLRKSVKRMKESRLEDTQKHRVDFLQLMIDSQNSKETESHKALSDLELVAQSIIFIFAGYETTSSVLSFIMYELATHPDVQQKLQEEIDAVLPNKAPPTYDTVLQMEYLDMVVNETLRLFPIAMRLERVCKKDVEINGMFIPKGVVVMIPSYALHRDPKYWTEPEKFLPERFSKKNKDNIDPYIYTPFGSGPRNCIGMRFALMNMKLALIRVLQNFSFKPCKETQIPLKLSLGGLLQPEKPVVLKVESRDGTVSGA

## CS(=O)(=O)c1ccc(F)cc1C(=O)N1CCC(N(C2CC2)S(=O)(=O)c2cccc(C(F)(F)F)c2)CC1
Cytochrome P450 3A4
  IC50: 5.1 µM
[1]
  concentration at 0.5 h: 1960 nM
[2]
  inhibition: 43%
Mus musculus [3]
  Activity: 35%
[4]
  Tmax: 1.7 h
[5]
  concentration at 3 h: 1660 nM
[6]
  concentration at 1 h: 5790 nM
Canis familiaris [7]
  Activity: Non-toxic
PXR
  Emax at 10 µM: 124%
[8]
  concentration at 8 h: 310 nM
Canis familiaris [9]
  Activity: Non-toxic
[10]
  IC50: 0.56 µM
Rattus norvegicus [11]
  Activity: 65%
Liver microsomes
  Drug metabolism: Active
[12]
  remaining at 1 h, 1 µM: 40%
Brain
  Drug metabolism: Active
[13]
  bioavailability: 99%
Mus musculus [14]
  Activity: 4%
[15]
  concentration at 3 h: 1600 nM
Cav1.2
  inhibition at 3 µM: 34%
[16]
  inhibition: > 50%
[17]
  fraction unbound: 0.014
Rattus norvegicus [18]
  Activity: Dose-dependent effect
hERG
  inhibition at 1 µM: 1.6%
[19]
  clearance: 35 mL/min/kg

From ChEMBL document CHEMBL2176883, “Aminopiperidine sulfonamide Cav2.2 channel inhibitors for the treatment of chronic pain” (J Med Chem, 2012)
